A value given as a limit tells only on which side of the number the result lay.

For one assay, the target named is T1, Autotaxin (Homo sapiens, UniProt Q13822). In words: Inhibition of 6x-histidine-tagged human recombinant ATX expressed in HEK293 cells assessed as lysophosphatidulcholine release at 5 uM. The class given is cell-based.
Settings: not given; call rule not given here
The essentials:
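LPC (18:1) choline release: ATX (~40 nM) secreted by transfected HEK293 cells into serum-free medium, TALON-purified, in 50 mM Tris-HCl pH 7.4 with 0.01% Triton X-100. Substrate added as 80 μM LPC with 10 mM MgCl2 and CaCl2, 3 h at 37 C. Choline read at 405 nm by choline oxidase/HRP/ABTS with compound-absorbance correction. IC50 over 10 concentrations (0.01–30 μM); inhibition at 5 μM final.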
Consider `O=C1S/C(=C\c2cccc(OCc3ccc(B(O)O)cc3)c2)C(=O)N1Cc1ccc(F)cc1`, for which the inhibition came to 100%.
With `COc1cc(/C=C2/SC(=O)N(Cc3c(Cl)cccc3Cl)C2=O)ccc1OCc1ccc(C(=O)O)cc1`, the inhibition stood at 38%.
As for `COc1cc(/C=C2\SC(=O)N(Cc3ccccc3F)C2=O)ccc1OCc1ccc(C(=O)O)cc1`, the inhibition was determined as 41%.
Consider `COc1cc(/C=C2\SC(=O)N(Cc3ccncc3)C2=O)ccc1OCc1ccc(C(=O)O)cc1`, for which the inhibition amounted to 13%.
As to `COc1cc(/C=C2\SC(=O)N(Cc3ccc(Cl)cc3)C2=O)ccc1OCc1ccc(C(=O)O)cc1`, the inhibition came to 57%.
As for `COc1cc(/C=C2\SC(=O)N(Cc3ccccc3C#N)C2=O)ccc1OCc1ccc(C(=O)O)cc1`, the inhibition was determined as 17%.
For `COc1cc(/C=C2\SC(=O)N(Cc3cccc([N+](=O)[O-])c3)C2=O)ccc1OCc1ccc(C(=O)O)cc1`, the inhibition is 48%.
On to `C=CCN1C(=O)S/C(=C\c2ccc(OCc3ccc(C(=O)O)cc3)c(OC)c2)C1=O`, for which the inhibition stood at 19%.
The same measure, in the same setting: the figure for `COc1cc(/C=C2\SC(=O)N(Cc3ccc(OC(F)(F)F)cc3)C2=O)ccc1OCc1ccc(C(=O)O)cc1` is 12%; for `COc1cc(/C=C2\SC(=O)N(Cc3cccc(C(F)(F)F)c3)C2=O)ccc1OCc1ccc(C(=O)O)cc1` it is 46%.
As to `O=C1S/C(=C\c2ccc(OCc3ccccc3B(O)O)cc2)C(=O)N1Cc1ccc(F)cc1`, the inhibition is 36%.
Take `COc1cc(/C=C2\SC(=O)N(Cc3cccc(Cl)c3)C2=O)ccc1OCc1ccc(C(=O)O)cc1`: the inhibition worked out at 29%.
With `COc1cc(/C=C2\SC(=O)N(Cc3ccc(F)cc3Br)C2=O)ccc1OCc1ccc(C(=O)O)cc1`, the inhibition turned out to be 51%.
With `COc1cc(/C=C2\SC(=O)N(CC(=O)c3ccc(Cl)cc3)C2=O)ccc1OCc1ccc(C(=O)O)cc1`, the inhibition was determined as 35%.
On to `COc1cc(/C=C2\SC(=O)N(Cc3ccccc3Cl)C2=O)ccc1OCc1ccc(C(=O)O)cc1`, for which the inhibition worked out at 57%.
The same measure, in the same setting: the result for `O=C1S/C(=C\c2ccc(OCc3ccc(B(O)O)cc3)cc2)C(=O)N1Cc1ccc(F)cc1` reads 99%; that for `COc1cccc(CN2C(=O)S/C(=C\c3ccc(OCc4ccc(C(=O)O)cc4)c(OC)c3)C2=O)c1`, 20%.
`COc1cc(/C=C2\SC(=O)N(Cc3ccc(C(=O)O)cc3[N+](=O)[O-])C2=O)ccc1OCc1ccc(C(=O)O)cc1`: the inhibition amounted to 31%.
Turning to `COc1cc(/C=C2\SC(=O)N(Cc3ccccc3C(F)(F)F)C2=O)ccc1OCc1ccc(C(=O)O)cc1`, the inhibition worked out at 28%.
With `O=C1S/C(=C\c2ccc(OCc3cccc(B(O)O)c3)cc2)C(=O)N1Cc1ccc(F)cc1`, the inhibition is 99%.
As to `COC(=O)c1cccc(CN2C(=O)S/C(=C\c3ccc(OCc4ccc(C(=O)O)cc4)c(OC)c3)C2=O)c1`, the inhibition turned out to be 30%.
For the compound `COc1cc(/C=C2\SC(=O)N(Cc3ccc(C(F)(F)F)cc3)C2=O)ccc1OCc1ccc(C(=O)O)cc1`, the inhibition was found to be 32%.
As to `COC(=O)c1ccc(CN2C(=O)S/C(=C\c3ccc(OCc4ccc(C(=O)O)cc4)c(OC)c3)C2=O)cc1`, the inhibition came to 31%.
Turning to `COc1cc(/C=C2/SC(=O)N(Cc3c(F)c(F)c(F)c(F)c3F)C2=O)ccc1OCc1ccc(C(=O)O)cc1`, the inhibition stood at 10%.
Same read-out and setting: the result for `COc1ccc(CN2C(=O)S/C(=C\c3ccc(OCc4ccc(C(=O)O)cc4)c(OC)c3)C2=O)cc1` reads 11%; that for `COc1cc(/C=C2\SC(=O)N(Cc3ccccn3)C2=O)ccc1OCc1ccc(C(=O)O)cc1`, 10%; that for `COc1cc(/C=C2\SC(=O)N(Cc3ccc(C#N)cc3)C2=O)ccc1OCc1ccc(C(=O)O)cc1`, 21%.
With `COc1cc(/C=C2\SC(=O)N(Cc3cccc(C#N)c3)C2=O)ccc1OCc1ccc(C(=O)O)cc1`, the inhibition was 44%.
The same measure, in the same setting: the figure for `CCCCCN1C(=O)S/C(=C\c2ccc(OCc3ccc(C(=O)O)cc3)c(OC)c2)C1=O` is 15%; for `COc1cc(/C=C2\SC(=O)N(Cc3ccc(F)cc3C(F)(F)F)C2=O)ccc1OCc1ccc(C(=O)O)cc1` it is 13%.
For the compound `COc1cc(/C=C2\SC(=O)N(Cc3cccc(F)c3)C2=O)ccc1OCc1ccc(C(=O)O)cc1`, the inhibition was found to be 64%.
On the same count and under the same terms, the figure for `COc1cc(/C=C2\SC(=O)N(CC(=O)c3ccc([N+](=O)[O-])cc3)C2=O)ccc1OCc1ccc(C(=O)O)cc1` is 17%; for `COc1cc(/C=C2\SC(=O)N(Cc3cccc4ccccc34)C2=O)ccc1OCc1ccc(C(=O)O)cc1` it is 13%.
With `COc1cc(/C=C2\SC(=O)N(Cc3ccccc3[N+](=O)[O-])C2=O)ccc1OCc1ccc(C(=O)O)cc1`, the inhibition came to 38%.
With `COc1cc(/C=C2\SC(=O)N(Cc3cccc(Br)c3)C2=O)ccc1OCc1ccc(C(=O)O)cc1`, the inhibition worked out at 26%.
As for `COc1cc(/C=C2\SC(=O)N(Cc3ccc(CC(=O)O)cc3)C2=O)ccc1OCc1ccc(C(=O)O)cc1`, the inhibition was found to be 42%.
Regarding `COc1cc(/C=C2\SC(=O)N(CCN3C(=O)c4ccccc4C3=O)C2=O)ccc1OCc1ccc(C(=O)O)cc1`, the inhibition was 0%.
The same measure, in the same setting: the figure for `COc1cc(/C=C2\SC(=O)N(CC(=O)c3ccc(Br)cc3)C2=O)ccc1OCc1ccc(C(=O)O)cc1` is 23%.
For the compound `COc1cc(/C=C2\SC(=O)N(C(C)c3ccccc3)C2=O)ccc1OCc1ccc(C(=O)O)cc1` (stereo not given), the inhibition was 5%.
Still for that read-out and setting: the figure for `COc1cc(/C=C2\SC(=O)N(C(c3ccccc3)c3ccccc3)C2=O)ccc1OCc1ccc(C(=O)O)cc1` is 4%; for `O=C1S/C(=C\c2cccc(OCc3cccc(B(O)O)c3)c2)C(=O)N1Cc1ccc(F)cc1` it is 100%; for `COc1cc(/C=C2\SC(=O)N(Cc3ccc(Br)cc3)C2=O)ccc1OCc1ccc(C(=O)O)cc1` it is 23%.
On to `COc1cc(/C=C2\SC(=O)N(Cc3ccc(C(=O)O)cc3)C2=O)ccc1OCc1ccc(C(=O)O)cc1`, for which the inhibition worked out at 49%.
Regarding `COc1cc(/C=C2\SC(=O)N(Cc3ccccc3Br)C2=O)ccc1OCc1ccc(C(=O)O)cc1`, the inhibition turned out to be 72%.
`COc1cc(/C=C2\SC(=O)N(Cc3cccnc3)C2=O)ccc1OCc1ccc(C(=O)O)cc1`: the inhibition was determined as 17%.
The same measure, in the same setting: the figure for `O=C1S/C(=C\c2cccc(OCc3ccccc3B(O)O)c2)C(=O)N1Cc1ccc(F)cc1` is 11%; for `COc1cc(/C=C2\SC(=O)N(Cc3ccc(C)cc3)C2=O)ccc1OCc1ccc(C(=O)O)cc1` it is 11%.

For the next assay, the target named is T1, Autotaxin. In words: Inhibition of 6x-histidine-tagged human recombinant ATX expressed in HEK293 cells assessed as residual enzyme activity by lysophosphatidulcholine release assay. It is filed as cell-based.
Settings: not given
The gist of the method: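 Residual activity in the LPC (18:1) choline release assay with purified His-tagged ATX (~40 nM), pH 7.4 Tris with 0.01% Triton X-100, 3 h at 37 C. Inhibitor titrated at 10 concentrations, 0.01–30 μM. Choline detected at 405 nm via choline oxidase/HRP/ABTS.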
In the case of `O=C(O)c1ccc(COc2ccc(/C=C3\SC(=O)N(Cc4ccc(F)cc4)C3=O)cc2)cc1`, the Activity was found to be 40%.

The target of another assay is T1, Autotaxin. In words: Inhibition of 6x-histidine-tagged human recombinant ATX expressed in HEK293 cells assessed as lysophosphatidulcholine release. It is filed as cell-based.
Settings: not given
The gist of the method: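 LPC (18:1) choline release: ATX (~40 nM) secreted by transfected HEK293 cells into serum-free medium, TALON-purified, in 50 mM Tris-HCl pH 7.4 with 0.01% Triton X-100. Substrate added as 80 μM LPC with 10 mM MgCl2 and CaCl2, 3 h at 37 C.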
For `O=C1S/C(=C\c2cccc(OCc3ccc(B(O)O)cc3)c2)C(=O)N1Cc1ccc(F)cc1`, the IC50 turned out to be 0.0296 µM.
For the compound `O=C(O)c1ccc(COc2ccc(/C=C3\SC(=O)N(Cc4ccc(F)cc4)C3=O)cc2)cc1`, the half-inhibitory concentration (IC50) amounted to 1.63 µM.
The same measure, in the same setting: the figure for `O=C1S/C(=C\c2ccc(OCc3ccccc3B(O)O)cc2)C(=O)N1Cc1ccc(F)cc1` is more than 5 µM; for `O=C1S/C(=C\c2ccc(OCc3cccc(B(O)O)c3)cc2)C(=O)N1Cc1ccc(F)cc1` it is 0.0283 µM; for `O=C1S/C(=C\c2cccc(OCc3cccc(B(O)O)c3)c2)C(=O)N1Cc1ccc(F)cc1` it is 0.0119 µM.
Still for that read-out and setting: the result for `O=C1S/C(=C\c2cccc(OCc3ccccc3B(O)O)c2)C(=O)N1Cc1ccc(F)cc1` reads more than 5 µM.

For a further assay, the target named is T1, Autotaxin. In words: Inhibition of 6x-histidine-tagged human recombinant ATX expressed in HEK293 cells using bisP-nitrophenyl phosphate as a substrate. The class given is cell-based. The conditions noted are these: hek293.
In the case of `CC(C)(C)c1ccc(CN2C(=O)S/C(=C\c3ccccc3)C2=O)cc1`, the concentration for half-maximal inhibition (IC50) entry is “Not Active”.
On the same count and under the same terms, the result for `O=C1S/C(=C\c2ccccc2)C(=O)N1Cc1ccc([N+](=O)[O-])cc1` reads “Not Active”; that for `COc1cc(/C=C2\SC(=O)N(Cc3ccc(C(C)(C)C)cc3)C2=O)ccc1OCc1ccccc1`, “Not Active”.

The same assay, now with this note: read-out: IC50.
`COC(=O)c1ccc(COc2ccc(/C=C3\SC(=O)N(Cc4ccc(C(C)(C)C)cc4)C3=O)cc2OC)cc1`: the IC50 was more than 100 µM.
For the compound `CC(C)(C)c1ccc(CN2C(=O)S/C(=C\c3ccc(OCc4ccccc4)cc3)C2=O)cc1`, the IC50 was more than 100 µM.
Regarding `COC(=O)c1ccc(COc2ccc(/C=C3\SC(=O)N(Cc4ccc([N+](=O)[O-])cc4)C3=O)cc2OC)cc1`, the IC50 stood at 60.9 µM.
As to `O=C1S/C(=C\c2ccccc2)C(=O)N1Cc1ccc(F)cc1`, the IC50 was more than 100 µM.
`COC(=O)c1ccc(COc2ccc(/C=C3\SC(=O)N(Cc4ccccc4)C3=O)cc2OC)cc1`: the IC50 amounted to 2.69 µM.
As to `COc1cc(/C=C2\SC(=O)N(Cc3ccc([N+](=O)[O-])cc3)C2=O)ccc1OCc1ccccc1`, the IC50 was more than 100 µM.
Regarding `O=C1S/C(=C\c2ccc(OCc3ccccc3)cc2)C(=O)N1Cc1ccccc1`, the IC50 turned out to be 2.69 µM.
`COC(=O)c1ccc(COc2ccc(/C=C3\SC(=O)N(Cc4ccc(F)cc4)C3=O)cc2OC)cc1`: the IC50 was more than 100 µM.
As for `COc1cc(/C=C2\SC(=O)N(Cc3ccccc3)C2=O)ccc1OCc1ccccc1`, the IC50 was determined as 100 µM.
Take `O=C1S/C(=C\c2ccc(OCc3ccccc3)cc2)C(=O)N1Cc1ccc(F)cc1`: the half-maximal inhibitory concentration (IC50) is 0.7 µM.
For `COc1cc(/C=C2\SC(=O)N(Cc3ccc(F)cc3)C2=O)ccc1OCc1ccccc1`, the half-maximal inhibitory concentration (IC50) came out at 5.87 µM.
As for `O=C1S/C(=C\c2ccccc2)C(=O)N1Cc1ccccc1`, the IC50 is more than 100 µM.
Take `O=C1S/C(=C\c2ccc(OCc3ccccc3)cc2)C(=O)N1Cc1ccc([N+](=O)[O-])cc1`: the IC50 was more than 100 µM.

Another assay deals with T1, Autotaxin. In words: Inhibition of 6x-histidine-tagged human recombinant ATX expressed in HEK293 cells assessed as residual activity using bisP-nitrophenyl phosphate as a substrate; values are per cent of control.
Settings: not given
With `COC(=O)c1ccc(COc2ccc(/C=C3\SC(=O)N(Cc4ccc([N+](=O)[O-])cc4)C3=O)cc2OC)cc1`, the residual activity came to 31%.
For the compound `COC(=O)c1ccc(COc2ccc(/C=C3\SC(=O)N(Cc4ccccc4)C3=O)cc2OC)cc1`, the residual activity turned out to be 24%.
As for `O=C1S/C(=C\c2ccc(OCc3ccccc3)cc2)C(=O)N1Cc1ccccc1`, the residual activity amounted to 32%.
Turning to `O=C1S/C(=C\c2ccc(OCc3ccccc3)cc2)C(=O)N1Cc1ccc(F)cc1`, the residual activity came to 37%.
On the same count and under the same terms, the figure for `COc1cc(/C=C2\SC(=O)N(Cc3ccc(F)cc3)C2=O)ccc1OCc1ccccc1` is 12%.

What is called inhibition is the change of the read-out against control, counted positive when it falls. The term IC50 denotes the concentration that gives 50% inhibition. One may read the residual activity as the activity still measured, relative to the control.

The record behind these values is ChEMBL document CHEMBL1177728, “Discovery and optimization of boronic acid based inhibitors of autotaxin” (J Med Chem, 2010).
